Measurements reported in ChEMBL document CHEMBL1145477, “Activity of T-1106 in a hamster model of yellow Fever virus infection” (Antimicrob Agents Chemother, 2007).

Columns and labels:
Format in all cases: functional
Yellow fever virus [1] = assay: Antiviral activity against YFV Jimenez infected in Syrian golden hamster assessed as mean day to death after 21 days post-infection at 50 mg/kg, ip bid for 7 days; details: route intraperitoneal
Yellow fever virus [2] = assay: Antiviral activity against YFV Jimenez infected in Syrian golden hamster assessed as serum alanine aminotransferase at 50 mg/kg, ip bid for 7 days; details: route intraperitoneal
How it was run: (§1)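 YFV (Jimenez)-infected female hamsters were treated b.i.d. i.p. or p.o. Serum was drawn by ocular sinus at 6 dpi. ALT was read with a colorimetric kit adapted to microplates: substrate plus serum for 30 min at 37°C, then colour reagent and developer, absorbance at 505 nm. Values are IU/liter against saline controls.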

Yellow fever virus [3] = assay: Antiviral activity against YFV Jimenez infected in Syrian golden hamster liver treated 4 hrs before viral challenge assessed as mean day to death at 50 mg/kg/day, ip bid for 8 days; details: route intraperitoneal
Yellow fever virus [4] = assay: Antiviral activity against YFV Jimenez infected in Syrian golden hamster liver treated 4 hrs before viral challenge assessed as alanine aminotransferase at 50 mg/kg/day, ip bid for 8 days; details: route intraperitoneal; how it was run: as §1
Yellow fever virus [5] = assay: Antiviral activity against YFV Jimenez infected in Syrian golden hamster assessed as weight change at 50 mg/kg, po bid for 7 days

## NC(=O)c1ncn([C@@H]2O[C@H](CO)[C@@H](O)[C@H]2O)n1 [RIBAVIRIN]
Yellow fever virus [1]
  Activity: 6 days
Yellow fever virus [2]
  Activity: 120 IU/L
Yellow fever virus [3]
  Activity: 6 days
Yellow fever virus [4]
  Activity: 120 IU/L
Yellow fever virus [5]
  Activity: 1.3 g
